An excerpt weighted towards active compounds, which were near 2.1% of everything screened.
Runt-CBFb FRET: blocks binding of human RUNX1 Runt domain to CBFb; Q01196+Q13951; inhibition, % at 20 µM; AID 1496; actives 0.46% (n = 220,000); Cerulean-Runt/Venus-CBFb FRET ratio 530/480, 1 h;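 active = inhibition over about 50% at 20 µM in the single-dose screen, limit read from the data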
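Assay system: Cerulean-Runt domain fusion protein, energy donor; Signal: fluorescence energy transfer, 422 nm excitation, 530/480 nm emission; Timing: 1 h compound exposure, room temperature; Control set: unlabeled CBFb; Medium: Tris buffer pH 7.5 with salts and BSA; Compound: single test concentration of 20 µM, 1% DMSO final; Probe or stimulus: Venus-CBFb 100 nM.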
RanGTP-Imp inh: inhibitors of RanGTP-importin-beta interaction, primary screen, biochemical, FRET, CFP-Ran, YFP-importin-beta, homogeneous; cell-free CFP-Ran/YFP-importin-beta FRET ratio; inhibition, % (no concentration beside the values); actives 1.1% (n = 300,000); AID 2216;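 active = more than half of the replicate wells show a fall in the fluorescence ratio signal beyond about 16%, limit read from the data, passing the limit was not always enough; inconclusive = exactly half of the replicate wells pass the set limit; inactive = fewer than half of replicates pass the limit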
MEX-5 binding: C. elegans MEX-5 TCR-2 RNA binding activity; MEX-5/FITC-TCR2 RNA binding, fluorescence polarization; stronger effect = lower value; AID 1832; activity score (negative = inhibition of binding), % at 10 µM; Q9XUB2; actives 0.38% (n = 300,000);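 active = inhibition past about -25% in most replicates, and total fluorescence under double the plate's negative control median, limit read from the data; inconclusive = replicates evenly split on the limit, or fluorescence at least double controls; inactive = too little inhibition in most replicates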
proKLK7 act: activates the human kallikrein-7 zymogen. P49862. purified proKLK7, EDANS-DABCYL substrate fluorescence; 100% is mature enzyme control, 0% vehicle. activation, % at 7 µM. actives 0.9% (n = 370,000);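 active = activation above the mean of all tested compounds plus 3 SD, computed per campaign excluding outliers beyond control limits, cut at about 13% in these data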
Target sequence (P49862 whole entry, looked up): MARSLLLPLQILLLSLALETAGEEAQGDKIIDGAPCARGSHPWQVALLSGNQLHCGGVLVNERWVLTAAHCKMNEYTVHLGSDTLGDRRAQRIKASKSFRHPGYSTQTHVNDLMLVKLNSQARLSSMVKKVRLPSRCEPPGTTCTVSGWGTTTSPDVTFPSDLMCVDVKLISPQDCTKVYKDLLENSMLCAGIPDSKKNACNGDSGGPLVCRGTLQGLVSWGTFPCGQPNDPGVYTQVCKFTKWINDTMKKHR
Runt-SMMHC FRET: blocks binding of human RUNX1 Runt domain to CBFb-SMMHC | actives 0.74% (n = 220,000) | Cerulean-Runt/Venus-CBFb-SMMHC FRET ratio 530/480, 1 h | Q01196+Q13951 | inhibition, % at 20 µM;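 active = mean inhibition across duplicate retests at 20 µM reaching about 50%, limit read from the data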;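 also: inhibitors lower the FRET ratio by blocking Runt binding to CBFb-SMMHC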
Numbers stand for hits; – = inactive; ? = inconclusive; · = no result shown.

SMILES | Runt-CBFb FRET | RanGTP-Imp inh | MEX-5 binding | proKLK7 act | Runt-SMMHC FRET
CCCCCNC(=O)C(C#N)c1nc2ccccc2nc1N1CCCC1 (configuration not stated) | – | 20 | ? | · | –
CN(CCCn1ccc(N)nc1=O)Cc1ccco1 | · | · | · | – | ·
O=C(NCc1ccccc1)C12CC3CC(CC(C3)C1)C2 | – | – | – | – | –
Cc1ccc(S(=O)(=O)NCCCN2CCOCC2)cc1C | – | – | – | – | –
COc1ccccc1NC(=O)/C(C#N)=C/c1cc([N+](=O)[O-])ccc1N1CCCC1 | – | – | -83 | – | –
O=C(NC(Cc1ccccc1)C(=O)O)/C(=C/c1ccc([N+](=O)[O-])cc1)NC(=O)c1ccccc1 (configuration not stated) | · | – | – | – | ·
CC(C)c1ccccc1OCC(=O)N(C)CC(=O)Nc1ccc(F)cc1 | · | – | – | – | ·
CN=C1S/C(=C/c2cn(CC(=O)OC)c3ccccc23)C(=O)N1C | – | – | – | – | –
COc1cccc(/C=C2\Oc3cc(OCC(=O)N4CCCCC4)ccc3C2=O)c1OC | · | – | – | – | ·
CC(C)CN1C(=O)C[C@@]2(C(=O)N(C)c3ccc(NS(=O)(=O)C4CC4)cc32)C1c1ccccc1 (some centres not stated) | · | · | · | – | ·
COc1ccc(-n2ncc3c2CC(C)(C)CC3NC(=O)C2CCN(C(C)=O)CC2)cc1 (configuration not stated) | · | – | · | – | ·
CCN(C(=O)Cn1cnc2cc([N+](=O)[O-])ccc2c1=O)C1CCS(=O)(=O)C1 (configuration not stated) | – | 13.8 | – | – | –
COC(=O)CCCC1=CC2=CC(=O)C(C)(OC(=O)c3cccs3)C(=O)C2=CO1 (configuration not stated) | · | – | -49.0 | · | ·
COc1cccc(OCCn2cc(C=O)c3ccccc32)c1 | · | – | -27.1 | – | ·
COc1ccc2cc(C(=O)NCc3ccco3)c(=O)oc2c1 | – | ? | – | – | 77
O=C(Nc1nnc([C@H]2C[C@H](O)[C@@H](CO)O2)s1)Nc1cccc2c1CCCC2 | · | · | · | – | ·
CNc1cc(-c2ccc(O)cc2C)ncn1 | · | · | · | – | ·
Cc1[nH][nH]c(=O)c1C(c1cc([N+](=O)[O-])ccc1O)c1c(C)[nH][nH]c1=O | – | – | -27 | – | –
COC(=O)c1ccc(COc2ccc(/C=C(\C#N)c3nc4ccccc4[nH]3)cc2OC)o1 | – | – | -30 | – | –
CN1CCc2c(sc(NC(=O)CS(=O)(=O)c3ccccc3)c2C(N)=O)C1 | · | 139 | – | – | ·
N#C/C(=C/c1ccc(N2CCCCC2)o1)c1cccc(F)c1 | – | ? | – | – | –
COc1ccc(OC)c(S(=O)(=O)Nc2ccc(O)c(Sc3ncn[nH]3)c2)c1 | – | – | -34 | · | –
Oc1cc2c(cc1O)C(c1ccccc1)CNCC2 (configuration not stated) | · | – | -30 | – | ·
CCOc1ccc(Cl)cc1-c1cc(C(=O)Nc2ccc(C(C)C)cc2)[nH]n1 | · | · | · | – | ·
Cc1oc2cc3oc(=O)c(CCC(=O)NCCCN4CCOCC4)c(C)c3cc2c1C | · | – | – | – | ·
SMILES | Runt-CBFb FRET | RanGTP-Imp inh | MEX-5 binding | proKLK7 act | Runt-SMMHC FRET
COc1cc(C(=O)COC(=O)c2ccc3c(c2)OCCO3)cc(OC)c1OC | · | · | · | – | ·
COc1ccc(C2C(C(=O)Nc3cc(OC)c(OC)c(OC)c3)CCC(=O)N2c2ccc(OC)cc2)cc1 (configuration not stated) | · | · | · | – | ·
Cc1ccc(S(=O)(=O)NC(=O)COc2ccccc2C(N)=O)cc1 | – | 28 | – | – | –
N=C1/C(=C\c2ccc(SCc3ccco3)o2)C(=O)N=C2SC=NN12 | – | – | -34 | – | –
Oc1ccccc1N=Nc1ccccc1O | – | ? | – | – | –
CCn1c(=N)c(S(=O)(=O)c2ccccc2)cc2c(=O)n3ccccc3nc21 | – | 169.8 | ? | – | 90.5
CC1(C)CC(=O)C=C(NNC(=O)c2ccccc2O)C1 | · | – | – | – | –
CCOC(=O)N1CCN(Cc2ccccc2Cl)CC1 | – | · | · | – | –
N#CC1=C(N)SC(N)=C(C#N)C1CCC1CCCCC1 | – | 51 | – | · | –
CCC(C)[C@H](NC(=O)OC(C)(C)C)C(=O)N/N=C/c1cccc2nccnc12 (some centres not stated) | – | – | – | – | –
CCC(=S)/C=C1\Sc2ccc3ccccc3c2N1CCCS(=O)(=O)O | – | – | -68 | · | –
Cc1ccc(S(=O)(=O)N(C)[C@H]2C[C@H]3c4cc(-c5ccccc5C)ccc4CCN3C[C@H]2[C@H](C)O)cc1 | · | · | · | – | ·
Nc1c(C(=O)NCc2ccc(F)cc2)c2nc3ccccc3nc2n1CCCN1CCOCC1 | – | 87.5 | – | – | 80.9
Cc1cc(C(=O)NNC(=O)CCCCC(=O)NNC(=O)c2cc(C)[nH]n2)n[nH]1 | – | – | -37 | – | –
CCN1C(=O)CSc2ccc(C(=O)NCc3ccco3)cc21 | – | 23 | – | – | –
COC(=O)C1C(O)CCC2CN3CCc4c([nH]c5ccccc45)C3CC21 (configuration not stated) | – | 64.5 | – | – | 70.8
CN=C1S/C(=C\c2cn(CC(=O)OC)c3ccccc23)C(=O)N1C | – | – | -28 | – | –
COC(=O)CCCC1=CC2=CC(=O)C(C)(OC(=O)c3ccc(Cl)nc3)C(=O)C2=CO1 (configuration not stated) | · | – | -35.0 | · | ·
CCC1CCCCN1C(=O)/C=C/c1ccc2c(c1)OCO2 (configuration not stated) | · | – | – | – | ·
Cc1c2c(n3c(nc4ccccc43)c1C#N)N(CCN1CCOCC1)CC2 | · | 112 | – | – | ·
CCOC(=O)c1c(C)[nH]c(C(=O)COC(=O)[C@H](C)N2C(=O)C3CCCCC3C2=O)c1C (some centres not stated) | · | · | · | – | ·
CC(=O)Nc1ccc(-c2noc(-c3csc([C@@H]4C[C@H](O)[C@@H](CO)O4)n3)n2)cc1 | · | · | · | – | ·
CCOC(=O)N1CCN(c2cc(=O)n(-c3ccc(OC)cc3)c(=O)[nH]2)CC1 | – | · | · | – | –
CC(=O)c1cc(-c2ccccc2-c2ccccc2)c(=O)n2c1CCC2 | · | · | · | – | ·
Cc1ccc2oc(-c3ccc(NC(=O)c4ccc5c(c4)OCO5)cc3)nc2c1 | 67 | – | – | – | –
SMILES | Runt-CBFb FRET | RanGTP-Imp inh | MEX-5 binding | proKLK7 act | Runt-SMMHC FRET
Nc1ccccc1N1C(=O)c2cccc3cccc(c23)C1=O | · | – | – | – | ·
COc1cc(NC(=O)CN2C(=O)CN(C)C2=O)c(C)cc1[N+](=O)[O-] | – | – | – | – | –
CC(C)N1CCc2c(sc(NC(=O)c3ccc(S(=O)(=O)N4CCc5ccccc54)cc3)c2C(N)=O)C1 | – | 89.6 | – | · | –
N#CC1=C(N)Oc2cc(N)ccc2C1c1ccccc1F (configuration not stated) | · | 120.8 | – | – | ·
COc1ccc2nc3ccccc3nc2c1NC(=O)c1ccc(Cl)cc1 | – | – | -31 | – | –
O=C/C(=C\Nc1ccccn1)c1nc2cc(Cl)ccc2o1 | – | – | ? | – | –

Screening results: PubChem BioAssay, several laboratories
